# M4 ag = CHRM4 agonism in calcium assay. AID 624127. P08173. 0.14% of 360,000 active. CHO-K1 hM4/Gqi5, Fluo-8 calcium fluorescence; vehicle 0%, full acetylcholine response 100%. activation, % at 3 µM;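 active = activation above the run mean over all test wells plus 3 SD, cut at about 32% in these data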;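 note: peak over basal fluorescence ratio per well then scaled between controls; 0% = DMSO wells and 100% = acetylcholine at EC100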
# Target sequence (P08173 whole entry, looked up): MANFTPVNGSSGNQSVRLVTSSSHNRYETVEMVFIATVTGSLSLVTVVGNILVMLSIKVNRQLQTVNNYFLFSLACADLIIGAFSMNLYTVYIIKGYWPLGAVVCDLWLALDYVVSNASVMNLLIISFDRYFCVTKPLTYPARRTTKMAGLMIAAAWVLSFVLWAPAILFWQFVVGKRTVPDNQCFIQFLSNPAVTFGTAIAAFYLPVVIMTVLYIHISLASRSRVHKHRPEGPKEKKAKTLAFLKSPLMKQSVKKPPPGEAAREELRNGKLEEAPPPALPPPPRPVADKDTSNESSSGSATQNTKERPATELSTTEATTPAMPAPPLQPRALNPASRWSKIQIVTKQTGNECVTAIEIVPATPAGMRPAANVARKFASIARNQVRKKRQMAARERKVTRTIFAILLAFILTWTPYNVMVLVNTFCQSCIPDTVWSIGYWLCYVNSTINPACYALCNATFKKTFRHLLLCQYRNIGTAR
# TAAR1 antag = antagonists of human TAAR1; inhibition, % at 3 µM; CHO RD-HGA16 TAAR1, Fluo-8 calcium fluorescence, antagonist; 1.5% of 360,000 active; Q96RJ0;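 active = inhibition above a per-plate cutoff, the mean inhibition of test compounds on that plate plus 3 SD, cut at about 49% in these data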;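 note: 0% = DMSO plus EC80 beta-PEA response and 100% = DMSO alone without agonist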
#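 Material: RD-HGA16 CHO cells with stable hTAAR1 and Gα16; Dosing: single nominal final test compound concentration of 3 µM; Schedule: seeding 17-24 h prior, 75-min 37 °C, 30-min RT dye loading; Detection: kinetic Fluo-8 calcium fluorescence measurement; Measure: % inhibition from peak post-agonist over basal fluorescence ratio; Benchmarks: vehicle and agonist controls.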
# CHRM4 PAM = potentiates acetylcholine response at human M4 receptor. activation, % at 3 µM. CHO-K1 hM4/Gqi5, Fluo-8 calcium fluorescence, ACh EC20; 0% = ACh EC20, 100% = maximal ACh. P08173. 0.4% of 360,000 active. AID 624126;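 active = activation above its plate's cutoff, the mean activation of sample wells plus 3 SD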
# M4 antag = CHRM4 antagonism in calcium assay | P08173 | CHO-hM4 cells, ACh EC80, Fluo-8 calcium fluorescence | inhibition, % at 3 µM | 0.73% of 360,000 active | AID 624125;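 active = inhibition above its plate's cutoff, the mean inhibition of sample wells plus 3 SD, cut at about 27% in these data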;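 note: 0% = acetylcholine EC80 with DMSO and 100% = DMSO without agonist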
# TAAR1 agonist = agonists of human TAAR1 | Q96RJ0 | CHO RD-HGA16 TAAR1, Fluo-8 calcium fluorescence; vehicle wells 0%, saturating PEA agonist 100% | activation, % at 3 µM | 0.99% of 360,000 active | AID 624467;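 active = activation above the mean activation of all test compounds in the run plus 3 SD, cut at about 38% in these data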
#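 Assay system: CHO-derived RD-HGA16 cells with stable Gα16 and human TAAR1; timing: 17-24 h seeding, 75 min 37 °C dye, 30 min RT; read-out: % activation from peak over basal fluorescence ratio, DMSO-to-PEA scaled; measured by: kinetic Fluo-8 calcium fluorescence; benchmarks: low control DMSO, high control PEA (EC100); doses: 3 µM single concentration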
# TAAR1 ag conf = human TAAR1 agonism, confirmed. activation, % at 3 µM. 82% of 2,400 active. shares compounds with TAAR1 agonist. CHO RD-HGA16 TAAR1, Fluo-8 calcium fluorescence; scaled: DMSO 0%, maximal phenethylamine 100%;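 active = activation above a cutoff set at the run's mean compound activation plus 3 SD, cut at about 39% in these data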
# Ga16 nonsel ag = counter-screen for TAAR1 agonists: nonselective agonists in parental cells. 50% of 2,400 active. shares compounds with TAAR1 agonist. activation, % at 3 µM. CHO-Ga16 parental, Fluo-8 calcium fluorescence; normalized to maximal ATP response, DMSO zero;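 active = activation above the run cutoff, the mean activation over all tested wells plus 3 SD, cut at about 12% in these data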;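 note: 0% = DMSO wells and 100% = maximal ATP response on the peak over basal ratio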
# TAAR1 desens = TAAR1 response desensitization, agonist counter-screen; inhibition, % at 3 µM; shares compounds with TAAR1 agonist; AID 651951; 46% of 2,400 active; CHO RD-HGA16 hTAAR1, Fluo-8 calcium, beta-PEA response inhibition;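 active = inhibition above the run cutoff, the mean inhibition of all test compounds plus 3 SD, cut at about 49% in these data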;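 note: beta-PEA stimulus applied at its EC80; loss of beta-PEA calcium signal after compound pretreatment read as receptor desensitization; 0% = DMSO with beta-PEA at EC80 and 100% = DMSO alone without agonist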
# Ga16 nonsel ant = nonselective Ga16 antagonism, counter-screen; CHO-Ga16 ATP-induced calcium, Fluo-8 fluorescence; shares compounds with TAAR1 agonist; 39% of 2,400 active; AID 651952; inhibition, % at 3 µM;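 active = inhibition above the plate's mean compound inhibition plus 3 SD, computed per plate, cut at about 22% in these data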;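 note: 0% = EC80 ATP with DMSO and 100% = DMSO wells without ATP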
# An asterisk follows results filed as active; . = not tested or not shown. Only some compounds are listed: those with a hit (about 3% of all), similar ones and a draw of the others.
SMILES,M4 ag,TAAR1 antag,CHRM4 PAM,M4 antag,TAAR1 agonist,TAAR1 ag conf,Ga16 nonsel ag,TAAR1 desens,Ga16 nonsel ant
COc1cccc(-c2c(C(=O)N/N=C/c3ccco3)nnn2-c2nonc2N)c1,5,1,2,0,78*,97*,52*,32,14
c1ccc(CNc2ncnc3c2cnn3Cc2ccccc2)cc1,24,7,-6,3,102*,82*,47*,48,25*
CCc1cccc(-n2c(C)cc(O)cc2=O)c1,.,-24,.,.,1,.,.,.,.
c1ccc(CNc2ncnc3scc(-c4cccs4)c23)nc1,14,27,-12,5,5,.,.,.,.
CCCCc1c(-c2ccccc2OC)ncn1Cc1ccc([N+](=O)[O-])cc1,.,9,.,.,0,.,.,.,.
Cc1ccccc1OCC(=O)NNC(=S)NC(=O)c1ccco1,1,14,0,19,65*,29,23*,12,20
Nc1ccccc1SSc1ccccc1N,7,16,0,7,46*,34,11,3,7
COc1ccccc1CNC(=O)COC(=O)/C=C/c1ccc2ccccc2n1,1,25,1,-1,36,.,.,.,.
C[C@H]1[C@H](c2ccccc2)Oc2cccc(NCCc3ccccc3)c2S(=O)(=O)N1Cc1ccc(F)cc1,.,2,.,.,79*,70*,2,18,10
NC(N)=N/N=C/c1ccc(OCc2ccccc2Cl)cc1,1,-11,-9,10,50*,87*,55*,70*,61*
O=C1CCN2C=Nc3cccc4ccc1c2c34,14,32,0,1,109*,31,36*,25,20
O=C(Nc1ccc(Nc2ccccc2)cc1)c1ccc(Br)cc1,0,3,2,7,5,.,.,.,.
CC(=O)Nc1ccc(NC(=O)c2ccc(-c3ccccc3Cl)o2)cc1,2,54*,0,7,58*,40*,43*,57*,38*
O=c1c2ccc([N+](=O)[O-])cc2ncn1Cc1ccccc1C(F)(F)F,1,7,4,-3,51*,8,22*,-2,12
C[C@H](CO)N1C[C@H](C)[C@@H](CN(C)C(=O)CCC(F)(F)F)OCc2cn(nn2)CCCC1=O,.,-15,.,.,4,.,.,.,.
Cc1ccc(C(=O)NNC(=S)NC(=O)c2ccc(Cl)cc2Cl)cc1,160*,108*,-41,36*,172*,161*,123*,107*,101*
NC(=O)C1CC(=O)N(c2ccc(OCc3c(Cl)cccc3Cl)cc2)C1 (stereo unspecified),3,-4,14,-2,44*,24,15*,15,20
COc1ccc(CC(=O)O/N=C(\N)Cc2cccc3ccccc23)cc1OC,1,25,-9,3,42*,65*,2,45,19
O=C(Nc1ccc(-c2nnco2)cc1)c1ccccc1,2,15,-2,6,9,.,.,.,.
CCOc1ccc(-c2c(C(=O)N/N=C/c3ccsc3)nnn2-c2nonc2N)cc1,10,21,0,6,119*,111*,74*,23,10
O=[N+]([O-])c1ccc(NC2CCCCC2)nc1,0,17,1,-2,-3,.,.,.,.
CCN(c1ccccc1)S(=O)(=O)c1ccc(OC)c(NC(=O)C2CCC2)c1,3,-17,8,-7,0,.,.,.,.
Cc1cc(C)cc(NC(=O)N2CCc3ccccc3C2)c1,0,11,3,-4,58*,67*,-1,11,3
O=C(CN1C(=O)/C(=C/c2ccccc2F)Sc2ccccc21)NCCCN1CCOCC1,7,8,-2,8,1,.,.,.,.
CCCCCCc1cc2cc(-c3nnc(-c4ccccc4O)o3)c(=O)oc2cc1O,6,43,0,6,48*,48*,46*,59*,60*
SMILES,M4 ag,TAAR1 antag,CHRM4 PAM,M4 antag,TAAR1 agonist,TAAR1 ag conf,Ga16 nonsel ag,TAAR1 desens,Ga16 nonsel ant
COc1ccccc1OCc1ccc(C(=O)Nc2ccccc2)cc1,10,57*,5,-6,63*,46*,27*,60*,37*
Nc1cc(OC(=O)c2c(F)cccc2Cl)nn1S(=O)(=O)c1ccccc1,2,-7,3,4,54*,51*,22*,10,18
CNC(=O)C[C@H]1C(=O)N(CCc2ccccc2)C[C@@H]1Cc1ccccc1,2,0,4,-10,3,.,.,.,.
Cc1ccc(N(C)c2nc(N)nc(N)c2N=O)cc1,.,24,.,.,59*,53*,65*,35,37*
COc1ccccc1CN1Cc2ccccc2Oc2ccccc2S1(=O)=O,.,14,.,.,3,.,.,.,.
CC1(c2ccc(OC(F)F)cc2)NC(=O)N(CC(=O)Nc2ccccc2)C1=O (stereo unspecified),67*,99*,-14,17,148*,139*,92*,101*,73*
O=C(Nc1ccc(C2SCCS2)cc1)c1ccccc1,2,46,-2,8,63*,62*,28*,48,36*
CCOc1ccc(NS(=O)(=O)c2ccc(C(=O)NCC(c3cccs3)N3CCOCC3)cc2)cc1 (stereo unspecified),39*,83*,-8,8,126*,106*,68*,78*,51*
COc1ccc(CC(=O)Nc2ccc(-c3nnc(-c4ccccc4)o3)cc2)cc1OC,0,.,-4,10,.,.,.,.,.
COc1ccccc1NC(=O)Nc1nc(C(N)Cc2ccc(C(F)(F)F)cc2)cs1 (stereo unspecified),29,-17,-5,23,4,.,.,.,.
COCCCNc1cc(C)nc2ccccc12,2,10,7,-1,1,.,.,.,.
